This experiment can be described thus: Binding affinity to blood-brain barrier choline transporter in rat brain assessed as inhibition of [3H]choline uptake. It is filed as tissue-based. A digest of the protocol:
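In situ rat brain perfusion (Allen and Smith modification); inhibition of [3H]choline uptake into brain measured. Ki taken as analogue concentration inhibiting 50% of [3H]-choline uptake, calculated from a single inhibitor concentration. Ki values compared by ANOVA with Bonferroni's multiple comparisons test.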
A word on the Ki: it is the dissociation constant of the complex between target and ligand, obtained from inhibition or displacement. For `c1ccc2c[n+](CCCCCCCCCC[n+]3ccc4ccccc4c3)ccc2c1`, the Ki is 9.5 µM.
For `C1#Cc2ccc[n+](c2)CCCC[n+]2cccc(c2)C#CCCCCCC1` the value was 15.2 µM; for `C1#Cc2ccc[n+](c2)CCCCCCCC[n+]2cccc(c2)C#CCCCCCC1`, 0.8 µM.
Take `C1#Cc2ccc[n+](c2)CCCCCCCCC[n+]2cccc(c2)C#CCCCCCC1`: the Ki is 33.8 µM.
In the case of `c1ccc2c[n+](CCCCCC[n+]3ccc4ccccc4c3)ccc2c1` it was 29 µM; in that of `CCCCCCCC[n+]1cccc([C@@H]2CCCN2C)c1`, 49 µM; in that of `C[N+](C)(C)CCO` [CHOLINE], 41 µM.
Regarding `C1#Cc2ccc[n+](c2)CCCCCCC[n+]2cccc(c2)C#CCCCCCC1`, the inhibitory constant (Ki) amounted to 1.4 µM.
In the case of `Cc1ccc[n+](CCCCCCCCCCCC[n+]2cccc(C)c2)c1` it was 36 µM; in that of `c1ccc2c[n+](CCCCCCCCCCCC[n+]3ccc4ccccc4c3)ccc2c1`, 22 µM.
